# In the library only some 2.5% were active in any assay of this set; here they are far more common.
# UHRF1 MBD2 ctr – blocks human UHRF1 binding to methylated DNA. Q96T88. UHRF1 binding to methylated oligo, TR-FRET. inhibition, % at 4.4 µM. 370,000 compounds, 0.75% hits. AID 687016; in the data active = inhibition above about 21%;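 note: UHRF1 SRA domain binding a hemimethylated CpG hairpin DNA probe; 0% = median of test compound wells and 100% = reference inhibitor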
# MBD2 inh – MBD2-methylated oligo binding inhibition. Q9UBB5. TR-FRET, MBD2 binding to methylated oligonucleotide. inhibition, % at 4.4 µM. 370,000 compounds, 0.31% hits. AID 686964; in the data active = inhibition above about 13%
# Rin1 Abl inh – blocks binding of human Rin1 to Abl. P00519+Q13671. TR-FRET Rin1/Abl binding, biochemical. inhibition, % at 7.35 µM. 360,000 compounds, 0.4% hits. AID 588664; in the data active = inhibition above about 5%, passing the limit was not always enough
# Arr AP2 block – inhibitors of human beta-arrestin and AP2 interaction; 340,000 compounds, 0.31% hits; inhibition, % at 10 µM; FITC-arrestin peptide / GST-AP2 beads, flow cytometry; AP2 beta2 appendage carries R879A mutation;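 active = inhibition above a set limit, near 3 SD of compounds lacking own fluorescence, cut at about 54% in these data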;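 note: plate controls were DMSO wells for no effect and 5 µM unlabelled arrestin peptide for full effect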
#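 Assay system: GST-AP2 R879A bound to glutathione beads, E. coli-expressed; Medium: PBS with 0.05% Tween 20 and 0.1% BSA; Also added: fluorescein-tagged arrestin peptide at 50 nM final; Timing: 12 min plus 1 h, RT; Measured by: flow cytometry, FL1 (488/535 nm); Evaluation: percent drop in bead-associated FITC signal.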
# ABHD5 PLIN5 PPI – ABHD5-PLIN5 protein interaction inhibition; Q00G26+Q8WTS1; Split G. princeps luciferase complementation, luminescence, 4 h; inhibition, % at 4 µM; 360,000 compounds, 0.78% hits;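 active = inhibition above the mean inhibition across every tested compound plus 3 SD, cut at about 22% in these data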;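 note: 0% = DMSO only wells and the 100% control is not disclosed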
# B2AR ag – human beta-2 adrenergic receptor agonism by FAP; Am2.2-beta2AR cells, FAP receptor internalization, flow cytometry; response, % (no concentration beside the values); 340,000 compounds, 0.43% hits; AID 504454;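 active = response above a set limit, near 3 SD of response in nonfluorescent compounds, cut at about 42% in these data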
# B2AR ag CP1 – agonists of human beta-2 adrenergic receptor; percent response (surface receptor), % at 10 µM; 1,100 compounds, 25% hits; AID 540358; Am2.2-beta2AR cells, FAP surface receptor, flow cytometry; stronger effect = lower value; shares compounds with B2AR ag;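 active = surface receptor percent response at or below 58%, roughly 3 SD from nonfluorescent compounds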
# B2AR FAP counter – fluorescence artifact in beta-2AR agonist FAP counterscreen; Am2.2 cells, FAP fluorogen flow cytometry; stronger effect = lower value; AID 588765; shares compounds with B2AR ag; 1,100 tested, under 10 active; calls only at 10 µM;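 active = percent response below a set limit in fluorescence channel 1 and below 50% in channel 8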
# Active calls of the source: *; i = inactive; . = no result shown.
SMILES,UHRF1 MBD2 ctr,MBD2 inh,Rin1 Abl inh,Arr AP2 block,ABHD5 PLIN5 PPI,B2AR ag,B2AR ag CP1,B2AR FAP counter
Cc1ccc(NC2CCCN(C(=O)c3cn4cc(Cl)ccc4n3)C2)cc1C (centres undefined),-3.8,1.5,-3.9,1.4,-3.5,-14.6,.,.
Cc1nnc(C)n1N=Cc1ccc(O)cc1O,-1.3,-1.4,.,.,.,.,.,.
CCSc1nc2ccccc2n1C(=O)c1ccc(S(=O)(=O)N2CCCCCC2)cc1,-0.6,4.0,-2.4,51.1,3.9,52.8*,56.6*,i
CS(=O)(=O)N1CCC[C@]2(CC[C@@H](CCC#N)O2)C1,0.4,-4.6,.,.,.,.,.,.
Fc1ccc(Nc2nc(-c3ccncc3)nc3ccccc23)cc1F,-1.1,-5.4,-2.6,8.3,-6.1,50.3*,84.6,i
Cc1cc(C)cc(C(=O)OCCN(C)C2CN(Cc3cn(Cc4ccc([N+](=O)[O-])cc4)nn3)S(=O)(=O)C2)c1 (centres undefined),6.4,-0.1,.,.,.,.,.,.
CC(C)c1ccc(OCC(=O)N2CCN(C(=O)c3ccco3)CC2)cc1,0.5,-0.2,0.6,-8.4,5.6,-7.9,.,.
Cc1ccc(-c2cc(-c3ccccc3)[nH]c(=S)c2C#N)cc1,4.3,-2.7,3.1,7.0,15.9,4.2,.,.
COc1ccc(CN2C[C@H]3CCCN3c3cc(Br)ccc3S2(=O)=O)cc1,.,.,-0.4,-0.3,-8.3,43.8*,64.7,i
O=C(c1ccc(F)cc1Cl)N1CCC(Oc2cccnc2)CC1,-3.0,1.0,.,.,.,.,.,.
COC(=O)c1cc2c(c3c4cc(C)ccc4n(C(=O)c4ccccc4)c13)C(=O)N(Cc1ccccc1)C2,-2.5,-2.5,.,.,.,.,.,.
COC(=O)c1ccccc1NC(=O)c1nc(S(=O)(=O)Cc2ccccc2)ncc1Cl,6.4,4.8,-0.1,22.5,-1.5,51.9*,.,.
Cc1nn(Cc2ccccc2)c(C)c1C(=O)NCC(c1cccs1)N1CCOCC1 (centres undefined),2.3,4.7,-0.2,-5.9,2.1,62.9*,108.6,i
Cc1ccc(Cn2cc(CN3CC(N4CCN(CCN(C)C)CC4)CS3(=O)=O)nn2)cc1 (centres undefined),18.4,7.4,.,.,3.4,.,.,.
O=S1(=O)c2c(NCc3ccco3)cccc2Oc2ccccc2CN1Cc1cn(Cc2ccc(C(F)(F)F)cc2)nn1,1.6,-0.1,.,.,.,.,.,.
CCOC(=O)c1ccc(NC(=O)COc2ccc(S(=O)(=O)N3CCCC3)cc2)cc1,3.6,7.7,2.8,-1.0,0.4,97.8*,20.8*,i
CCOc1cc(-c2nc3ccccn3c2NCC2CCCO2)ccc1O (centres undefined),-0.9,2.4,-1.3,8.0,2.3,20.2,29.8*,i
O=C(CSc1nc2ccccc2[nH]1)NC1CCCc2ccccc21 (centres undefined),-0.8,5.6,-1.5,6.6,2.7,-14.3,.,.
CC(COc1ccccc1)NC(C)C(O)c1ccc(O)cc1 (centres undefined),-1.8,0.5,0.7,25.9,8.5,-2.6,116.1,i
CCNC(=O)c1ccccc1CCc1ccccc1,-0.1,0.5,-0.7,-4.2,0.7,0.1,.,.
CC(=O)Cc1cc(=O)c2c(C)cc(O)c(C3OC(CO)C(O)C(O)C3O)c2o1 (centres undefined),-1.8,-1.8,-2.2,8.2,3.8,6.4,.,.
CC1CCCC(C)N1/N=C/c1ccc([N+](=O)[O-])cc1 (centres undefined),-2.3,-4.6,3.5,2.1,-9.2,-279.3,.,.
COc1ccc(CC(=O)N2CCC(n3nccc3NC(=O)C3CC3)CC2)cc1,-2.7,2.9,-0.3,-6.1,-1.3,6.3,.,.
CCCN(CC1CC1)c1nc(C)nc2c1nnn2Cc1ccccc1,-0.6,4.9,.,.,.,.,.,.
Cc1ccc(Cn2c(=N)n(CC(=O)c3ccccc3)c3ccccc32)cc1,-1.8,1.4,5.1,-8.6,6.1,58.2*,86.3,i
SMILES,UHRF1 MBD2 ctr,MBD2 inh,Rin1 Abl inh,Arr AP2 block,ABHD5 PLIN5 PPI,B2AR ag,B2AR ag CP1,B2AR FAP counter
CCC(CC)C(=O)Nc1cc(OC)c(OC)cc1C(=O)O,-3.3,-5.5,-1.1,18.5,2.8,92.4*,98.6,i
CCOC(=O)c1ccc(NC(=O)Nc2ccon2)cc1,-0.8,-0.7,1.0,-7.6,-3.3,44.0*,61.2,i
CN1C(=O)c2cc(NC(=O)Nc3ccccc3)ccc2OC[C@H]2O[C@@H](CC(=O)NC3CCC3)CC[C@@H]21,9.2,9.3,.,.,.,.,.,.
O=C1[C@@H](C2CC2)[C@@H]2c3ccccc3C=NN2[C@@H]2c3ccccc3C=NN12,2.0,1.9,.,.,.,.,.,.
CC(NC(=O)C1CCCN1S(=O)(=O)c1cccc2cccnc12)c1ccccc1 (centres undefined),-1.4,2.4,1.2,14.2,8.1,56.1*,105.7,i
COc1ccc2[nH]cc(C(C)c3c[nH]c4ccccc34)c2c1 (centres undefined),-2.5,-11.4,.,.,.,.,.,.
CC[C@H](CCCCCCCn1ccc2ccccc21)CCC(=O)N(c1ccccc1)c1ccccc1,-0.2,0.1,.,.,.,.,.,.
CN1CCN(c2ccc(NC(=O)c3ccc(-c4ccccc4F)o3)cc2)CC1,37.3*,-3.4,-2.7,-6.3,9.7,26.3,.,.
Cc1c(C)n(Cc2ccc(-c3ccccc3C(=O)O)cc2)c2ccc(C(=O)N[C@@H](C)c3ccc([N+](=O)[O-])cc3)cc12,0.9,6.9,.,.,.,.,.,.
Fc1ccc(C2CCNCC2COc2ccc3c(c2)OCO3)cc1 (centres undefined),1.1,-5.0,-0.1,15.7,6.7,12.1,.,.
Cc1ccc(N2C(=O)CC(Cc3cc(C)cc(C)c3)C2=O)cc1 (centres undefined),23.6*,10.6,2.0,-11.3,-1.0,-4.2,.,.
COc1ccc(S(=O)(=O)N2CCSC2c2ccc(OC)c(OC)c2)cc1 (centres undefined),5.8,0.3,0.8,6.1,3.3,-1.4,.,.
COC(=O)[C@H](C(C)C)N1CCc2nnn(CC3CCCCC3)c2-c2ccccc2S1(=O)=O,-1.7,-5.1,.,.,.,.,.,.
Nc1nc2ncccc2cc1C(=O)C1=C(c2ccccc2)Cc2ccccc21,-1.3,3.5,.,.,.,.,.,.
O[C@H](COc1cc(F)cc(F)c1)CN1CCC(C(O)(c2ccccc2)c2ccccc2)CC1,-0.6,0.1,.,.,.,.,.,.

# Screening results deposited in PubChem by several laboratories.
